Results: ChEMBL document CHEMBL1921722, “In vitro and in vivo evaluation of select kahalalide F analogs with antitumor and antifungal activities” (Bioorg Med Chem, 2011)
In brackets after ≈: the same amount, converted by molar mass. Activity calls are given as the source filed them.

Experiments:
COLO 205 = assay: Cytotoxicity against human COLO205 cells assessed as cell growth at 80 uM by sulforhodamine B assay relative to control; type: functional; conditions: read-out: Activity
Method in brief: (§1)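 Run at NCI in the DTP 60-cell-line human tumor panel by standard procedure. Compounds were first screened at a single concentration, then tested at five tenfold-spaced concentrations. GI50 is the concentration reducing treated-cell growth to half that of untreated controls; TGI is the concentration completely halting growth.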

PC-3 [1] = assay: Cytotoxicity against human PC3 cells assessed as cell growth at 8 nM by sulforhodamine B assay relative to control; type: functional; conditions: read-out: Activity
HOP-62 = assay: Cytotoxicity against human HOP62 cells assessed as cell growth at 80 nM by sulforhodamine B assay relative to control; type: functional; conditions: read-out: Activity
LOX IMVI [2] = assay: Cytotoxicity against human LOXIMVI cells assessed as cell growth at 800 nM by sulforhodamine B assay relative to control; type: functional; conditions: read-out: Activity
HCT-116 [3] = assay: Cytotoxicity against human HCT116 cells assessed as cell growth at 8 uM by sulforhodamine B assay relative to control; type: functional; conditions: read-out: Activity
UACC-257 = assay: Cytotoxicity against human UACC257 cells assessed as cell growth at 8 uM by sulforhodamine B assay relative to control; type: functional; conditions: read-out: Activity
NCI/ADR-RES [4] = assay: Cytotoxicity against human NCI/ADR-RES cells assessed as cell growth at 80 uM by sulforhodamine B assay relative to control; type: functional; conditions: read-out: Activity
Pseudomonas aeruginosa = assay: Antimicrobial activity against Pseudomonas aeruginosa ATCC 27853 by CLSI method; type: functional, organism-based
SNB-75 [5] = assay: Cytotoxicity against human SNB75 cells assessed as cell growth at 8 uM by sulforhodamine B assay relative to control; type: functional; conditions: read-out: Activity
NCI-H226 = assay: Cytotoxicity against human NCI-H226 cells assessed as cell growth at 80 nM by sulforhodamine B assay relative to control; type: functional; conditions: read-out: Activity
MDA-MB-231 = assay: Cytotoxicity against human MDA-MB-231 cells assessed as cell growth at 800 nM by sulforhodamine B assay relative to control; type: functional; conditions: read-out: Activity
LOX IMVI [6] = assay: Cytotoxicity against human LOXIMVI cells assessed as cell growth at 80 nM by sulforhodamine B assay relative to control; type: functional; conditions: read-out: Activity
OVCAR-8 = assay: Cytotoxicity against human OVCAR8 cells assessed as cell growth at 80 nM by sulforhodamine B assay relative to control; type: functional; conditions: read-out: Activity
ACHN [7] = assay: Cytotoxicity against human ACHN cells assessed as cell growth at 8 nM by sulforhodamine B assay relative to control; type: functional; conditions: read-out: Activity; method in brief: as §1
SF-295 [8] = assay: Cytotoxicity against human SF295 cells by sulforhodamine B assay; type: functional
Method in brief: (§2)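 NCI Developmental Therapeutics Program 60-cell-line human tumor panel screen, run at NCI. A single-concentration pre-screen was followed by a five-concentration dose-response in 10-fold steps. GI50 is the concentration that reduces growth of treated cells to half that of untreated control cells. TGI is the concentration that completely halts growth.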

M14 [9] = assay: Cytotoxicity against human M14 cells assessed as cell growth at 8 uM by sulforhodamine B assay relative to control; type: functional; conditions: read-out: Activity
SF-295 [10] = assay: Cytotoxicity against human SF295 cells assessed as cell growth at 800 nM by sulforhodamine B assay relative to control; type: functional; conditions: read-out: Activity
RPMI-8226 = assay: Cytotoxicity against human RPMI8226 cells assessed as cell growth at 80 uM by sulforhodamine B assay relative to control; type: functional; conditions: read-out: Activity
MOLT-4 [11] = assay: Cytotoxicity against human MOLT4 cells assessed as cell growth at 800 nM by sulforhodamine B assay relative to control; type: functional; conditions: read-out: Activity
NCI-H23 = assay: Cytotoxicity against human NCI-H23 cells assessed as cell growth at 800 nM by sulforhodamine B assay relative to control; type: functional; conditions: read-out: Activity
MOLT-4 [12] = assay: Cytotoxicity against human MOLT4 cells assessed as cell growth at 80 nM by sulforhodamine B assay relative to control; type: functional; conditions: read-out: Activity
M14 [13] = assay: Cytotoxicity against human M14 cells assessed as cell growth at 800 nM by sulforhodamine B assay relative to control; type: functional; conditions: read-out: Activity
PC-3 [14] = assay: Cytotoxicity against human PC3 cells assessed as cell growth at 800 nM by sulforhodamine B assay relative to control; type: functional; conditions: read-out: Activity
NCI/ADR-RES [15] = assay: Cytotoxicity against human NCI/ADR-RES cells assessed as cell growth at 800 nM by sulforhodamine B assay relative to control; type: functional; conditions: read-out: Activity
SW-620 = assay: Cytotoxicity against human SW620 cells assessed as cell growth at 800 nM by sulforhodamine B assay relative to control; type: functional; conditions: read-out: Activity
Cryptococcus neoformans = assay: Antimicrobial activity against Cryptococcus neoformans ATCC 90113 by CLSI method; type: functional, organism-based
SNB-75 [16] = assay: Cytotoxicity against human SNB75 cells assessed as cell growth at 80 nM by sulforhodamine B assay relative to control; type: functional; conditions: read-out: Activity
ACHN [17] = assay: Cytotoxicity against human ACHN cells assessed as cell growth at 80 uM by sulforhodamine B assay relative to control; type: functional; conditions: read-out: Activity; method in brief: as §1
HCT-116 [18] = assay: Cytotoxicity against human HCT116 cells by sulforhodamine B assay; type: functional
Method in brief: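 Run by the NCI Developmental Therapeutics Program on its 60-line human tumour cell panel using the standard procedure. Compounds went through a single-concentration prescreen first, and those active by NCI criteria went on to a five-concentration growth-inhibition test. GI50 is the concentration that cuts growth of treated cells to half that of untreated control cells.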

LOX IMVI [19] = assay: Cytotoxicity against human LOXIMVI cells assessed as cell growth at 80 uM by sulforhodamine B assay relative to control; type: functional; conditions: read-out: Activity
SF-268 = assay: Cytotoxicity against human SF268 cells assessed as cell growth at 80 nM by sulforhodamine B assay relative to control; type: functional; conditions: read-out: Activity
A498 = assay: Cytotoxicity against human A498 cells assessed as cell growth at 8 nM by sulforhodamine B assay relative to control; type: functional; conditions: read-out: Activity; method in brief: as §1
A549 [20] = assay: Cytotoxicity against human A549 cells assessed as cell growth at 800 nM by sulforhodamine B assay relative to control; type: functional; conditions: read-out: Activity; method in brief: as §1
SN12C = assay: Cytotoxicity against human SN12C cells by sulforhodamine B assay; type: functional; method in brief: as §2
MOLT-4 [21] = assay: Cytotoxicity against human MOLT4 cells by sulforhodamine B assay; type: functional; method in brief: as §2
SF-295 [22] = assay: Cytotoxicity against human SF295 cells assessed as cell growth at 8 nM by sulforhodamine B assay relative to control; type: functional; conditions: read-out: Activity
SK-MEL-5 [23] = assay: Cytotoxicity against human SK-MEL-5 cells assessed as cell growth at 800 nM by sulforhodamine B assay relative to control; type: functional; conditions: read-out: Activity
SK-MEL-5 [24] = assay: Cytotoxicity against human SK-MEL-5 cells assessed as cell growth at 80 nM by sulforhodamine B assay relative to control; type: functional; conditions: read-out: Activity
A549 [25] = assay: Cytotoxicity against human A549 cells assessed as cell growth at 8 nM by sulforhodamine B assay relative to control; type: functional; conditions: read-out: Activity; method in brief: as §1

Q: `C/C=C1\NC(=O)[C@H](Cc2ccccc2)NC(=O)[C@@H](C(C)C)NC(=O)[C@@H]([C@@H](C)CC)NC(=O)[C@H](NC(=O)[C@H](NC(=O)[C@H](CCCNCc2ccc(N3CCOCC3)cc2)NC(=O)[C@H]2CCCN2C(=O)[C@H](NC(=O)[C@@H](NC(=O)[C@@H](NC(=O)[C@H](NC(=O)CCCC(C)C)C(C)C)[C@@H](C)O)C(C)C)C(C)C)[C@@H](C)CC)[C@@H](C)OC(=O)[C@H](C(C)C)NC1=O` was tested. Which growth at 80 µM (COLO 205) did it give?
A: 13%

Q: What about the growth at 0.008 µM (PC-3 [1]) of the same compound?
A: 90%

Q: And the growth at 0.08 µM (HOP-62)?
A: 103%

Q: What about the growth at 0.8 µM (LOX IMVI [2]) of the same compound?
A: 100%

Q: What about the growth at 8 µM (HCT-116 [3]) of the same compound?
A: -66%

Q: What about the growth at 8 µM (UACC-257) of the same compound?
A: -76%

Q: And the growth at 80 µM (NCI/ADR-RES [4])?
A: -58%

Q: And the Activity (Pseudomonas aeruginosa)?
A: inactive

Q: And the growth at 8 µM (SNB-75 [5])?
A: -80%

Q: What about the growth at 0.08 µM (NCI-H226) of the same compound?
A: 107%

Q: And the growth at 0.8 µM (MDA-MB-231)?
A: 86%

Q: What about the growth at 0.08 µM (LOX IMVI [6]) of the same compound?
A: 100%

Q: What about the growth at 0.08 µM (OVCAR-8) of the same compound?
A: 98%

Q: What about the growth at 0.008 µM (ACHN [7]) of the same compound?
A: 100%

Q: What about the GI50 (SF-295 [8]) of the same compound?
A: 1740 nM

Q: And the LC50 (SF-295 [8])?
A: > 75.9 µM

Q: And the TGI (SF-295 [8]; read-out: pTGI (converted))?
A: 3.89 µM

Q: And the growth at 8 µM (M14 [9])?
A: -89%

Q: What about the growth at 0.8 µM (SF-295 [10]) of the same compound?
A: 101%

Q: And the growth at 80 µM (RPMI-8226)?
A: -29%

Q: What about the growth at 0.8 µM (MOLT-4 [11]) of the same compound?
A: 95%

Q: What about the growth at 0.8 µM (NCI-H23) of the same compound?
A: 103%

Q: And the growth at 0.08 µM (MOLT-4 [12])?
A: 95%

Q: And the growth at 0.8 µM (M14 [13])?
A: 102%

Q: And the growth at 0.8 µM (PC-3 [14])?
A: -51%

Q: And the growth at 0.8 µM (NCI/ADR-RES [15])?
A: 85%

Q: And the growth at 0.8 µM (SW-620)?
A: 75%

Q: And the IC50 (Cryptococcus neoformans)?
A: 1730 nM

Q: And the MFC (Cryptococcus neoformans)?
A: 10 µM (≈ 16.5 µg/mL)

Q: What about the MIC (Cryptococcus neoformans) of the same compound?
A: 5 µM (≈ 8.27 µg/mL)

Q: What about the growth at 0.08 µM (SNB-75 [16]) of the same compound?
A: 113%

Q: What about the growth at 80 µM (ACHN [17]) of the same compound?
A: -76%

Q: What about the GI50 (HCT-116 [18]) of the same compound?
A: 1550 nM

Q: What about the LC50 (HCT-116 [18]) of the same compound?
A: 6.03 µM

Q: And the TGI (HCT-116 [18]; read-out: pTGI (converted))?
A: 3.09 µM

Q: What about the growth at 80 µM (LOX IMVI [19]) of the same compound?
A: -59%

Q: What about the growth at 0.08 µM (SF-268) of the same compound?
A: 103%

Q: What about the growth at 0.008 µM (A498) of the same compound?
A: 96%

Q: What about the growth at 0.8 µM (A549 [20]) of the same compound?
A: -40%

Q: And the GI50 (SN12C)?
A: 1410 nM

Q: What about the LC50 (SN12C) of the same compound?
A: > 75.9 µM

Q: What about the TGI (SN12C; read-out: pTGI (converted)) of the same compound?
A: 3.31 µM

Q: And the GI50 (MOLT-4 [21])?
A: 20.4 µM

Q: And the LC50 (MOLT-4 [21])?
A: > 75.9 µM

Q: And the TGI (MOLT-4 [21]; read-out: pTGI)?
A: > 75.9 µM

Q: What about the growth at 0.008 µM (SF-295 [22]) of the same compound?
A: 107%

Q: What about the growth at 0.8 µM (SK-MEL-5 [23]) of the same compound?
A: 90%

Q: What about the growth at 0.08 µM (SK-MEL-5 [24]) of the same compound?
A: 101%

Q: What about the growth at 0.008 µM (A549 [25]) of the same compound?
A: 99%
